ChEMBL document CHEMBL4364334, “Synthesis, biological evaluation and molecular modeling of novel selective COX-2 inhibitors: sulfide, sulfoxide, and sulfone derivatives of 1,5-diarylpyrrol-3-substituted scaffold” (Bioorg Med Chem, 2019)
pIC50: −log10 of the molar value.

Assays:
[1] = biological target: T1, Prostaglandin G/H synthase 2 (Mus musculus, UniProt Q05769); test: Inhibition of COX-2 in LPS-induced mouse J774 cells assessed as inhibition of PEG2 production after 24 hrs by radioimmuno assay; type: cell-based
T1 sequence (Q05769 whole entry): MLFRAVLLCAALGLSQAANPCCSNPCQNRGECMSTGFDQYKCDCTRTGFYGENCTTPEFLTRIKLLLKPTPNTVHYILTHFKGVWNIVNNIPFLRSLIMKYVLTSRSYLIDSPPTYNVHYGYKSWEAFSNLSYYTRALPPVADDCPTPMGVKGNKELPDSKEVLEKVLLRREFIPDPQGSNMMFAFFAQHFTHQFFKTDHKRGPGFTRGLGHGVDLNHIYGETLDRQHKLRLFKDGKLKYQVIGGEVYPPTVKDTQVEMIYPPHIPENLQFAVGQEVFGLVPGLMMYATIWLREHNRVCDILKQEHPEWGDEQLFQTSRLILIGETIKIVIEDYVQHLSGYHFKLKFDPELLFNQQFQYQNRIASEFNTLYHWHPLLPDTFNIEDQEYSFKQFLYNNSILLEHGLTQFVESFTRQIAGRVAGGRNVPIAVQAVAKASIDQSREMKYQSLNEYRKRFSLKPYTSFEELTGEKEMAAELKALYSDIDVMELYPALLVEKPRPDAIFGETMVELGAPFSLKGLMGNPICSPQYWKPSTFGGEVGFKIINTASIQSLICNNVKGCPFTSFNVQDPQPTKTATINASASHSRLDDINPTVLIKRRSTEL

[2] = biological target: T2, Prostaglandin G/H synthase 1 (Mus musculus, UniProt P22437); test: Inhibition of COX-1 in mouse J774 cells assessed as inhibition of PEG2 production using arachidonic acid as substrate pretreated for 15 mins followed by substrate addition measured after 30 mins by radioimmuno assay; type: cell-based
T2 sequence (P22437 whole entry): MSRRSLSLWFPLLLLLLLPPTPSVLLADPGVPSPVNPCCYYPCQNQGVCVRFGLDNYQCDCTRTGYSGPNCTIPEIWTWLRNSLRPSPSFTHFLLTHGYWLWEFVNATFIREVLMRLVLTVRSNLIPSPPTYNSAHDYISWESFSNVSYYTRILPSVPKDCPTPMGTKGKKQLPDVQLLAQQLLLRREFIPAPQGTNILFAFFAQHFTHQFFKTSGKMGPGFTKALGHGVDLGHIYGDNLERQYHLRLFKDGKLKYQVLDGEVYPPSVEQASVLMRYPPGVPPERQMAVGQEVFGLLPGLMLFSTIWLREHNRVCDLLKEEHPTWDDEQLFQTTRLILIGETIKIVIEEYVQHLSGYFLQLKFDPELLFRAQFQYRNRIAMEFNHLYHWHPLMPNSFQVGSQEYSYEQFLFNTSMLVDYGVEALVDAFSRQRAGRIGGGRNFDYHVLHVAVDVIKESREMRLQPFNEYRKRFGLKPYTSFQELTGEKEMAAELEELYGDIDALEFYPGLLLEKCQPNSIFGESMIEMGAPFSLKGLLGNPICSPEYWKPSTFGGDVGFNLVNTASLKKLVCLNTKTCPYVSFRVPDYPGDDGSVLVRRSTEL
Summary of the method: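 Murine J774 macrophages were adhered 2 h at 37 °C in 5% CO2 and given fresh medium. They were pretreated 15 min with compound (10 µM; 0.1–1 µM when inhibition exceeded 50%), then incubated 30 min at 37 °C with 15 µM arachidonic acid. Supernatant PGE2 was measured by RIA. Values are means of 3 experiments of % inhibition versus control, with IC50 from a sigmoidal variable-slope fit.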

Mus musculus [3] = species on record: Mus musculus; test: Selectivity index, ratio of IC50 for inhibition of COX-1 in mouse J774 cells to IC50 for inhibition of COX-2 in LPS-induced mouse J774 cells; type: cell-based
Mus musculus [4] = test: Antinociceptive activity in Swiss albino mouse model of acetic-acid-induced writhing assessed as inhibition of writhing numbers at 40 mg/kg, po measured starting 5 mins post acetic acid challenge for 10 mins (reference value: 30.5 +/- 3.7)
Mus musculus [5] = test: Antinociceptive activity in Swiss albino mouse model of acetic-acid-induced writhing assessed as inhibition of writhing numbers at 20 mg/kg, po measured starting 5 mins post acetic acid challenge for 10 mins (reference value: 30.5 +/- 3.7)
Rattus norvegicus [6] = test: (§1) Antiinflammatory activity in rat assessed as inhibition of carrageenan-induced paw edema by measuring paw volume at 20 mg/kg, po administered as single dose preincubated with carrageenan for 4 hrs and followed by compound treatment and measured after 1 hr by plethysmometer relative to untreated control; type: functional
Rattus norvegicus [7] = test: as §1, with “effect on” for “inhibition of”, “30 mins” for “1 hr”, “(reference value: 2.78 +/- 0.09 ml)” for “relative to untreated control”; type: functional
Rattus norvegicus [8] = test: (§2) Anti-inflammatory activity in rat assessed as effect on carrageenan-induced hyperalgesia by measuring paw pressure tolerance at 20 mg/kg, po administered as single dose preincubated with carrageenan for 4 hrs and followed by compound treatment and measured after 90 mins by paw-pressure test (reference value: 36.7 +/- 4 g); type: functional
Rattus norvegicus [9] = test: as §2, with “after 30” for “after 90”, “value: 33.9” for “value: 36.7”, “+/- 3.7” for “+/- 4”; type: functional
Mus musculus [10] = test: Antinociceptive activity in Swiss albino mouse model of acetic-acid-induced writhing assessed as inhibition of writhing numbers at 10 mg/kg, po measured starting 5 mins post acetic acid challenge for 10 mins (reference value: 30.5 +/- 3.7)
Rattus norvegicus [11] = test: as §2, with “after 60” for “after 90”, “value: 37.2” for “value: 36.7”, “+/- 3.5” for “+/- 4”; type: functional

| SMILES | pIC50 [1] | pIC50 [2] | Ratio IC50 (Mus musculus [3]) | Activity (Mus musculus [4]) | Activity (Mus musculus [5]) | inhibition in vivo at 20 mg/kg (Rattus norvegicus [6]) [%] | Activity (Rattus norvegicus [7]) [mL] | Activity (Rattus norvegicus [8]) [g] | Activity (Rattus norvegicus [9]) [g] | Activity (Mus musculus [10]) | Activity (Rattus norvegicus [11]) [g] |
| --- | --- | --- | --- | --- | --- | --- | --- | --- | --- | --- | --- |
| CCCS(=O)(=O)CCc1cc(-c2ccc(S(C)(=O)=O)cc2)n(-c2ccc(F)cc2)c1C | 7.36 | < 5.00 | > 227 | – | – | – | – | – | – | – | – |
| CCCSCCc1cc(-c2ccc(S(C)(=O)=O)cc2)n(-c2cccc(F)c2)c1C | 6.55 | < 5.00 | > 24 | 23.7 | 23.4 | 100 | 1.74 | 37.2 | 41.5 | 30.3 | 38.8 |
| CCCS(=O)(=O)CCc1cc(-c2ccc(S(C)(=O)=O)cc2)n(-c2ccccc2)c1C | 7.47 | < 5.00 | > 294 | – | – | – | – | – | – | – | – |
| CCCSCCc1cc(-c2ccc(S(C)(=O)=O)cc2)n(-c2ccccc2)c1C | 7.85 | < 5.00 | > 714 | 26.4 | 25.9 | 100 | 1.69 | 40.2 | 46 | 32.6 | 40.3 |
| CCCSCCc1cc(-c2ccc(S(C)(=O)=O)cc2)n(-c2ccc(F)cc2)c1C | 7.96 | < 5.00 | > 909 | 15.9 | 17.4 | 100 | 1.75 | 41.9 | 57.3 | 28.7 | 50.4 |
| CCC[S+]([O-])CCc1cc(-c2ccc(S(C)(=O)=O)cc2)n(-c2ccc(F)cc2)c1C (centres undefined) | 7.40 | < 5.00 | > 250 | 20.3 | 23.4 | 100 | 1.55 | 38.2 | 53.5 | 28.8 | 42.5 |
| CCC[S+]([O-])CCc1cc(-c2ccc(S(C)(=O)=O)cc2)n(-c2ccccc2)c1C (centres undefined) | 7.22 | < 5.00 | > 167 | – | – | – | – | – | – | – | – |
| Cc1c(CCOCCO)cc(-c2ccc(S(C)(=O)=O)cc2)n1-c1ccc(F)cc1 | – | < 5.00 | – | – | – | – | – | – | – | – | – |
